# This is a sample that favours compounds with a hit; in the whole collection about 1.6% have one here.
# PKA-R1A activ – activates the PKA-R1A holoenzyme complex; PKA-R1A dissociation, Cy5-IP20 fluorescence polarization; scaled: DMSO 0%, 113 µM cGMP 100%; activation, % at 11.4 µM; 340,000 compounds, 0.083% hits;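 active means percent activation above the mean of all tested compounds plus 3 SD, cut at about 19% in these data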;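 further: higher means more PKAc released from R1A so a rise in polarization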
# PG9 binder – binds the HIV-1 gp120 antibody PG9; TR-FRET gp120-PG9 antibody binding; inhibition, % at 6.7 µM; 360,000 compounds, 0.43% hits; in the data active means inhibition above about 8.5%
# NR2E3 ag-1 – activates human photoreceptor nuclear receptor NR2E3; inhibition of corepressor binding, % at 4.78 µM; 320,000 compounds, 0.12% hits; Q9Y5X4; GST-NR2E3/biotin-RetCOR TR-FRET, 1536-well;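 active means percent inhibition above the cutoff of mean plus 3 SD of all tested compounds, set per screening campaign, cut at about 20% in these data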;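 further: 0% = DMSO wells and 100% = biotin wells as full block of FRET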
#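 system = GST-tagged NR2E3 plus biotinylated RetCOR corepressor | input = 1.35 nM GST-NR2E3 | also added = 7 nM biotin-RetCOR | schedule = 5 h incubation at 4 °C | measured by = TR-FRET with europium anti-GST and streptavidin-D2, 340 nm excitation | read-out = percent loss of FRET ratio relative to control wells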
# PKA-R2B activ – PKA-R2B complex activation. PKA-R2B holoenzyme dissociation, Cy5-IP20 fluorescence polarization; R2B truncated from residue 108, S112A mutant; 0% DMSO only, 100% 113 µM cGMP. activation, % at 11.4 µM. 340,000 compounds, 0.079% hits;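 active means activation above a cutoff set at the mean over all compounds plus 3 SD, cut at about 18% in these data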;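 further: higher means more holoenzyme dissociation and a rise in polarization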
# NR1D1 modulator – modulates human Rev-erb alpha binding to DNA; 370,000 compounds, 0.79% hits; activity, % at 10 µM; Rev-erbα–FITC-DNA binding, fluorescence polarization, 90 min; AID 1259318;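 active means activity above about 14%, limit read from the data; passing the limit was not always enough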;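 further: 0% = DMSO wells with 35 nM protein and 100% = DMSO wells with 750 nM protein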
# Target sequence (P20393 whole entry, looked up): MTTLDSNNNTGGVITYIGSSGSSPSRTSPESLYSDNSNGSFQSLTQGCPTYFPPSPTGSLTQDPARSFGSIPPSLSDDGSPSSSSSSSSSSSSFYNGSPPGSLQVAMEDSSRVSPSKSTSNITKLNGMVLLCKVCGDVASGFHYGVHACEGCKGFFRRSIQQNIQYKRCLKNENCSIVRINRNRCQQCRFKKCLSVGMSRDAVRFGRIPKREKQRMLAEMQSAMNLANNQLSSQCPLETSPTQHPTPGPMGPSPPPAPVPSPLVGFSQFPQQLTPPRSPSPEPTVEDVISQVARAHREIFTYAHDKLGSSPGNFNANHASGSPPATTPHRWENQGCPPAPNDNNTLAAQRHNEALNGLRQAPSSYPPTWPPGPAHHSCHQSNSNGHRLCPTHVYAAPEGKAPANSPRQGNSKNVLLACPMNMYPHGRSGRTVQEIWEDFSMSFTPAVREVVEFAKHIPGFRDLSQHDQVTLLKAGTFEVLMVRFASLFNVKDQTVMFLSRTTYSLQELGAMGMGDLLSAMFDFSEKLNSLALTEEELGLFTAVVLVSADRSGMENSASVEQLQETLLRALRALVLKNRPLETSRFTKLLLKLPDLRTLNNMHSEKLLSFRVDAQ
# NR2E3 ag-2 – human photoreceptor-specific nuclear receptor agonism | CHO-S Gal4-NCOR/VP16-NR2E3 two-hybrid, luciferase | AID 602229 | Q9Y5X4 | 360,000 compounds, 0.35% hits | inhibition of corepressor binding, % at 3.98 µM;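 active means inhibition above the mean of all tested compounds plus 3 SD, cut at about 70% in these data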;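 further: 0% = DMSO with NR2E3 transfected cells and 100% = cells lacking NR2E3 construct; higher means lower luciferase signal from less NR2E3 corepressor binding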
# Active calls of the source: *; . = no result given.
SMILES,PKA-R1A activ,PG9 binder,NR2E3 ag-1,PKA-R2B activ,NR1D1 modulator,NR2E3 ag-2
O=C(c1ccco1)N1C(=O)c2cccc3cccc1c23,2,0,-1,6,-3,-13
CN(C(=O)c1cn(C)c2ccccc12)c1ccc(Oc2cccnc2)cc1,.,2,.,.,2,.
CCCCC1=CC2=C(c3ccco3)C(=O)C(C)(OC(=O)c3ccc(OC)cc3)C(=O)C2=CN1CC(C)C (configuration not stated),-2,37*,11,9,1,-11
C[C@@H]1CC[C@]2(C(=O)O)CC[C@]3(C)C(=CCC4[C@]56CC[C@@](O)(OC5)C(C)(C)C6CC[C@]43C)C2[C@H]1C (some centres not stated),-14,.,-3,5,.,94*
CCC(C(=O)O)n1nc(-c2ccccc2)c2cc(Cl)ccc21 (configuration not stated),-4,1,2,1,-4,6
CC(=O)c1cc(-c2ccccc2)c(=O)n2c1CCC2,.,.,.,.,1,.
O=S(=O)(Nc1nc(-c2sccc2Cl)cs1)c1cc(Cl)ccc1Cl,-11,.,7,7,.,99*
CC1(C)Cc2nc3sc4c(=O)n(CC(=O)NCc5ccccc5)cnc4c3cc2CO1,-2,50*,2,6,18,-5
N#C/C(=N\Nc1cccc(Cl)c1)C(=O)c1ccccc1,-9,-2,5,4,1,102*
CC1=C(C#N)C(=O)N(C2CCS(=O)(=O)C2)C(=O)/C1=C\c1ccco1 (configuration not stated),.,.,27*,.,.,.
COc1cc(C(=O)Nc2nc3ccccc3s2)ccc1OCc1c(C)noc1C,-5,11*,1,3,-1,-49
COc1ccc(Cl)c(Cn2c(NCc3ccco3)nc3c2c(=O)n(C)c(=O)n3C)c1,-2,-2,1,-4,-8,72*
COc1ccc2nc(SCC(C)=O)c(C#N)cc2c1,-9,-12,-1,-8,15,-74
Cn1c(=O)[nH]c(=O)c2c1nc(SCCN1CCOCC1)n2CCCc1ccccc1,-8,19*,1,-16,-12,32
Cc1ccc(NC(=O)C2CC3CCC2C3)c(C)c1 (configuration not stated),.,.,.,.,-2,.
CCOC(=O)c1sc2nc(C)nc(NCc3ccccc3)c2c1C,7,0,2,-1,4,-33
CC[n+]1c(/C=C/N(C)c2ccccc2)n(-c2ccccc2)c2ccc(-c3nc4ccccc4s3)cc21,-9,.,-1,-3,.,91*
COC(=O)[C@]12C[C@H](CC(=O)NCCCN3CCCC3=O)C(=O)N(Cc3ccc(Cl)cc3Cl)C1=C[C@H](COCc1ccccc1)O[C@@H]2C,.,.,.,.,-9,.
Cc1ccc(Cl)cc1N1CCN(C(=O)CSc2nnc3n2C(C)(C)Cc2ccccc2-3)CC1,-11,-1,0,1,3,87*
CC(=O)c1sc(NC(=O)COc2ccc([N+](=O)[O-])cc2)nc1C,0,-2,1,-16,7,-8
COc1cc(=O)oc(C=O)c1C,.,0,.,.,6,.
Nc1nc(-c2ccccn2)nc(N)c1Cc1ccccc1F,1,-1,-3,-7,2,14
CC1CCN(C(=O)c2ncn3c2C(=O)NC[C@@H]3C)CC1,.,0,.,.,5,.
CCOC(=O)c1cnc(-n2nc(C)cc2C)nc1NCc1ccc2c(c1)OCO2,-4,4,2,6,-12,82*
Cc1ccc(C)n1-c1cccc(C(=O)O)c1,.,.,33*,.,.,.
SMILES,PKA-R1A activ,PG9 binder,NR2E3 ag-1,PKA-R2B activ,NR1D1 modulator,NR2E3 ag-2
COc1ccc(C(=O)c2c(C(F)(F)F)oc3c2C(=O)c2ccccc2C3=O)cc1,1,.,0,-5,.,93*
COC(=O)[C@]12C[C@H](CC(=O)N3CCN(C(=O)c4ccco4)CC3)C(=O)N(Cc3ccc(Cl)cc3Cl)C1=C[C@H](C1CCCC1)O[C@@H]2C,.,.,.,.,-7,.
O=S(=O)(Nc1cc(Sc2ncn[nH]2)c(O)c2ccccc12)c1ccccc1,.,-4,.,.,-4,103*
Cc1cc(C)c(C#N)c(SCC(=O)Nc2ccccc2C)n1,-12,-1,-4,-7,4,-30
Cc1ccc(C2CCC3(CCC(=O)N3CCO)CC2)cc1 (configuration not stated),.,.,.,.,8,.
CCOc1ccc(-n2c(SCC(=O)Nc3ccc(S(=O)(=O)Nc4nccs4)cc3)nnc2-c2ccc(C(C)(C)C)cc2)cc1,.,.,.,.,0,.
CCN1C(=O)/C(=C2/Sc3ccc(OC)cc3N2C)SC1=Nc1ccc(OC)cc1,1,-2,0,4,-2,-61
O=S(=O)(Nc1cccnc1)c1ccc(C2CCCCC2)cc1,0,-1,-1,-9,-5,92*
COC(=O)[C@H](CC(C)C)N(CCc1cn(Cc2ccccc2)nn1)S(=O)(=O)c1ccc(F)cc1Br,.,.,.,.,11,.
CC(=O)c1ccc(NC(=O)CSc2nc3[nH]ncc3c(=O)[nH]2)cc1,3,41*,2,1,6,-2
COc1cc(C(=O)NCc2ccncc2)cc(OC)c1OC,7,-1,4,-2,-9,-17
O=C1C(C=Nc2ccccc2O)=C(O)c2ccccc21,2,-2,3,-13,3,-99
CN1CCN(c2ccc(Cl)cc2NC(=O)c2ccc(S(=O)(=O)N(C)C)cc2)CC1,-15,0,4,3,2,12
Cc1cc(C(F)(F)F)c2c(N)c(C(=O)NCc3ccc(Cl)cc3)sc2n1,.,0,.,.,-6,-20
Cc1cc(N2CCCC2=O)cc(C)c1S(=O)(=O)NCCOc1ccc(C(C)(C)C)cc1,-4,2,3,-2,12,95*
CC(=O)Nc1ccc(OCC(C)CN2CCC(C(O)(c3ccccc3)c3ccccc3)CC2)cc1 (configuration not stated),.,.,.,.,5,.
COc1ccc(NC(=O)/C(Cl)=C(/Cl)S(=O)(=O)Cc2ccc(C)cc2)cn1,-5,.,.,-4,.,86*
O=C1N(CCCO)CCC12CCCCC2,.,.,.,.,6,.
O=C1CCC[C@H]2[C@@H](Cc3ccccc3)[C@@H](O)CC[C@]23CCCN13,.,.,.,.,0,.

# Screening data as filed in PubChem.
